≈ marks a conversion by molar mass, not a printed value.
Tests used:
Staphylococcus aureus [1] = test: Antimicrobial activity against Staphylococcus aureus ATCC 29213 after 16 to 18 hrs by agar dilution method; format: functional
Staphylococcus aureus [2] = test: Antimicrobial activity against methicillin-susceptible Staphylococcus aureus after 16 to 18 hrs by agar dilution method; format: functional
Staphylococcus aureus [3] = test: Antimicrobial activity against methicillin-resistant Staphylococcus aureus after 16 to 18 hrs by agar dilution method; format: functional
Streptococcus pneumoniae = test: Antimicrobial activity against sStreptococcus pneumoniae after 16 to 18 hrs by agar dilution method; format: functional
Enterococcus faecalis = test: Antimicrobial activity against Enterococcus faecalis after 16 to 18 hrs by agar dilution method; format: functional
Staphylococcus aureus [4] = test: Antimicrobial activity against methicillin-resistant Staphylococcus aureus 05-2 infected in po dosed KunMing SPF mouse; format: functional
Outline: (§1)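 Mice given a lethal systemic infection by intraperitoneal injection of the MLD inoculum of MRSA 05-2. Compound dosed orally or by i.v. injection in 0.9% NaCl immediately and 4 h post-infection. ED50 (dose curing 50% of infected mice) calculated by the Bliss method on day 7 post-infection, with 95% confidence ranges.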

Staphylococcus aureus [5] = test: Antimicrobial activity against methicillin-resistant Staphylococcus aureus 05-2 infected in iv dosed KunMing SPF mouse; format: functional; outline: as §1
[6] = Cmax in Sprague-Dawley rat at 10 mg/kg, po; format: ADME, organism-based; set-up: dose 10 mg/kg, route oral; conditions: in vivo
Outline: (§2)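 Single dose given orally (10 or 50 mg/kg) or intravenously (10 mg/kg). Serial 300 µL blood samples were taken from the retrobulbar vein. Plasma was quantified by LC-MS. Parameters came from mean plasma concentration by non-compartmental analysis. F is absolute oral bioavailability, assuming linear pharmacokinetics.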

[7] = Cmax in Sprague-Dawley rat at 50 mg/kg, po; format: ADME, organism-based; set-up: dose 50 mg/kg, route oral; conditions: in vivo; outline: as §2
[8] = Tmax in Sprague-Dawley rat at 10 mg/kg, po; format: ADME, organism-based; set-up: dose 10 mg/kg, route oral; conditions: in vivo; outline: as §2
[9] = Tmax in Sprague-Dawley rat at 50 mg/kg, po; format: ADME, organism-based; set-up: dose 50 mg/kg, route oral; conditions: in vivo; outline: as §2
[10] = Elimination half life in Sprague-Dawley rat at 10 mg/kg, po; format: ADME, organism-based; set-up: dose 10 mg/kg, route oral; conditions: in vivo, read-out: beta t1/2 (converted); outline: as §2
[11] = Elimination half life in Sprague-Dawley rat at 50 mg/kg, po; format: ADME, organism-based; set-up: dose 50 mg/kg, route oral; conditions: in vivo, read-out: beta t1/2 (converted); outline: as §2
[12] = AUC (0 to infinity) in Sprague-Dawley rat at 10 mg/kg, po; format: ADME, organism-based, Plasma; set-up: time infinity, dose 10 mg/kg, route oral; conditions: Sprague-Dawley, plasma; outline: as §2
[13] = AUC (0 to infinity) in Sprague-Dawley rat at 50 mg/kg, po; format: ADME, organism-based, Plasma; set-up: time infinity, dose 50 mg/kg, route oral; conditions: Sprague-Dawley, plasma; outline: as §2
[14] = AUC (0 to infinity) in Sprague-Dawley rat at 10 mg/kg, iv; format: ADME, organism-based; set-up: time infinity, dose 10 mg/kg, route intravenous; conditions: plasma; outline: as §2
[15] = Clearance in Sprague-Dawley rat at 10 mg/kg, po; format: ADME, organism-based; set-up: dose 10 mg/kg, route oral; conditions: in vivo; outline: as §2
[16] = Clearance in Sprague-Dawley rat at 50 mg/kg, po; format: ADME, organism-based; set-up: dose 50 mg/kg, route oral; conditions: in vivo; outline: as §2
[17] = Clearance in Sprague-Dawley rat at 10 mg/kg, iv; format: ADME, organism-based; set-up: dose 10 mg/kg, route intravenous; conditions: in vivo; outline: as §2
[18] = Oral bioavailability in Sprague-Dawley rat at 10 mg/kg; format: ADME, organism-based; conditions: in vivo; outline: as §2
[19] = Elimination half life in Sprague-Dawley rat at 10 mg/kg, iv; format: ADME, organism-based; set-up: dose 10 mg/kg, route intravenous; conditions: in vivo, read-out: beta t1/2 (converted); outline: as §2

Compound	MIC (Staphylococcus aureus [1]) [µg/mL]	MIC (Staphylococcus aureus [2]) [µg/mL]	MIC (Staphylococcus aureus [3]) [µg/mL]	MIC (Streptococcus pneumoniae) [µg/mL]	MIC (Enterococcus faecalis) [µg/mL]	further results
O=Cc1cccc(CN2CCN(c3ccc(N4C[C@H](Cn5ccnn5)OC4=O)cc3F)CC2)c1	0.25 (≈ 0.538 µM)	0.5 (≈ 1.08 µM)	0.125 (≈ 0.269 µM)	1 (≈ 2.15 µM)	1 (≈ 2.15 µM)	
O=C1O[C@@H](Cn2ccnn2)CN1c1ccc(N2CCN(Cc3ccncc3)CC2)c(F)c1	0.5 (≈ 1.14 µM)	0.5 (≈ 1.14 µM)	1 (≈ 2.29 µM)	1 (≈ 2.29 µM)	2 (≈ 4.57 µM)	
O=C1O[C@@H](Cn2ccnn2)CN1c1ccc(N2CCN(Cc3ccccc3[N+](=O)[O-])CC2)c(F)c1	0.125 (≈ 0.26 µM)	0.125 (≈ 0.26 µM)	1 (≈ 2.08 µM)	1 (≈ 2.08 µM)	> 2	
Nc1ccccc1CN1CCN(c2ccc(N3C[C@H](Cn4ccnn4)OC3=O)cc2F)CC1	0.125 (≈ 0.277 µM)	0.125 (≈ 0.277 µM)	0.5 (≈ 1.11 µM)	0.5 (≈ 1.11 µM)	1 (≈ 2.21 µM)	
O=C1O[C@@H](Cn2ccnn2)CN1c1ccc(N2CCN(Cc3cccc([N+](=O)[O-])c3)CC2)c(F)c1	0.03 (≈ 0.0623 µM)	0.06 (≈ 0.125 µM)	0.5 (≈ 1.04 µM)	0.5 (≈ 1.04 µM)	0.5 (≈ 1.04 µM)	ED50 (Staphylococcus aureus [4]): 7.87 mg/kg; ED50 (Staphylococcus aureus [5]): 11.2 mg/kg; Cmax [6]: 3240 ng/mL; Cmax [7]: 10800 ng/mL; Tmax [8]: 1.4 h; Tmax [9]: 2.3 h; half-life [10]: 2.36 h; half-life [11]: 5.34 h; AUC(0-inf) [12]: 16100 ng·h/mL; AUC(0-inf) [13]: 74500 ng·h/mL; AUC(0-inf) [14]: 26200 ng·h/mL; CL/F [15]: 11.7 mL/min/kg; CL/F [16]: 11.3 mL/min/kg; clearance [17]: 6.98 mL/min/kg; bioavailability [18]: 61.5%; half-life [19]: 2.95 h
Nc1ccc(CN2CCN(c3ccc(N4C[C@H](Cn5ccnn5)OC4=O)cc3F)CC2)cc1	0.125 (≈ 0.277 µM)	0.06 (≈ 0.133 µM)	0.5 (≈ 1.11 µM)	0.5 (≈ 1.11 µM)	0.25 (≈ 0.554 µM)	ED50 (Staphylococcus aureus [4]): 14.5 mg/kg; ED50 (Staphylococcus aureus [5]): 6.73 mg/kg; Cmax [6]: 1200 ng/mL; Cmax [7]: 2320 ng/mL; Tmax [8]: 0.75 h; Tmax [9]: 1 h; half-life [10]: 3.4 h; half-life [11]: 4.67 h; AUC(0-inf) [12]: 3100 ng·h/mL; AUC(0-inf) [13]: 18100 ng·h/mL; AUC(0-inf) [14]: 7080 ng·h/mL; CL/F [15]: 54.4 mL/min/kg; CL/F [16]: 49 mL/min/kg; clearance [17]: 23.9 mL/min/kg; bioavailability [18]: 43.8%; half-life [19]: 3.52 h
O=C1O[C@@H](Cn2ccnn2)CN1c1ccc(N2CCN(Cc3ccccn3)CC2)c(F)c1	0.125 (≈ 0.286 µM)	0.125 (≈ 0.286 µM)	0.5 (≈ 1.14 µM)	0.5 (≈ 1.14 µM)	0.5 (≈ 1.14 µM)	
O=C1O[C@@H](Cn2ccnn2)CN1c1ccc(N2CCN(Cc3ccc([N+](=O)[O-])cc3)CC2)c(F)c1	0.5 (≈ 1.04 µM)	0.5 (≈ 1.04 µM)	> 8	4 (≈ 8.31 µM)	8 (≈ 16.6 µM)	
O=C1O[C@@H](Cn2ccnn2)CN1c1ccc(N2CCN(Cc3ccc(Br)s3)CC2)c(F)c1	0.06 (≈ 0.115 µM)	0.06 (≈ 0.115 µM)	0.5 (≈ 0.959 µM)	0.5 (≈ 0.959 µM)	1 (≈ 1.92 µM)	
Cc1ccc(CN2CCN(c3ccc(N4C[C@H](Cn5ccnn5)OC4=O)cc3F)CC2)s1	0.125 (≈ 0.274 µM)	0.06 (≈ 0.131 µM)	4 (≈ 8.76 µM)	2 (≈ 4.38 µM)	4 (≈ 8.76 µM)	
O=C1O[C@@H](Cn2ccnn2)CN1c1ccc(N2CCN(Cc3ccc(Cl)o3)CC2)c(F)c1	0.125 (≈ 0.271 µM)	0.125 (≈ 0.271 µM)	1 (≈ 2.17 µM)	1 (≈ 2.17 µM)	2 (≈ 4.34 µM)	

Reference: ChEMBL document CHEMBL1151774, “Synthesis and biological evaluation of new N-linked 5-triazolylmethyl oxazolidinones” (Eur J Med Chem, 2008)
